The results in this text go back to ChEMBL document CHEMBL2413032, “Synthesis and evaluation of 1-[2-(4-[(11)C]methoxyphenyl)phenyl]piperazine for imaging of the serotonin 5-HT7 receptor in the rat brain” (Bioorg Med Chem, 2013).

The source made the active and inactive calls. No cut-off for these calls is given here.

In data set [1] the test system is Rattus norvegicus. Description: Biodistribution in Sprague-Dawley rat frontal cortex assessed as increase in uptake at 0.07 to 0.11 nmol, iv pre-treated with 3 mg/kg of SB269970 measured up to 90 mins by HPLC analysis relative to control. To be noted: in vivo. Details: dose 3 mg/kg, route intravenous. It counts as ADME, organism-based. In short, it runs like this: (§1)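 PET blocking study in male Sprague–Dawley rats under isoflurane. SB269970 3 mg/kg, in saline with 10% ethanol and 5% polysorbate 80, was given 1 min before intravenous tracer. A 90-min 3D list-mode scan (350–750 keV) followed. Regional decay-corrected SUV time-activity curves were compared with baseline animals; n = 3 per group.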

Data set [2] relates to Brain. Briefly: Biodistribution in Sprague-Dawley rat brain at 0.07 to 0.11 nmol, iv after 90 mins by HPLC analysis. It counts as ADME, organism-based. The note with it: in vivo, 1.5 h. In short, it runs like this:
(§2)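 Small-animal PET in male Sprague–Dawley rats (220–240 g, 7 weeks) under isoflurane (5% induction, 1–2% maintenance). A 90-min 3D list-mode emission scan (350–750 keV) started immediately after intravenous tracer injection, framed 4 × 1, 8 × 2, 14 × 5 min. Regional uptake was decay-corrected to injection time and expressed as SUV normalized to injected radioactivity and body weight; n = 3.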

Data set [3] in a line: Drug metabolism in Sprague-Dawley rat brain assessed as intact form at 0.07 to 0.11 nmol, iv after 60 mins by HPLC analysis. It counts as ADME, organism-based. To be noted: read-out: Stability. In short, it runs like this:
(§3)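 At 15 and 60 min after intravenous tracer, rat plasma and brain were taken. Brain was homogenized in ice-cold MeCN/H2O (1:1) and centrifuged 15,000 rpm, 2 min, 4 °C. Supernatants were run on radio-HPLC (C18, 4.6 × 250 mm; MeCN/H2O/TFA 4/6/0.05; 1.0 mL/min). Intact fraction = decay-corrected tracer peak area / total peak area × 100.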

A short description of data set [4]: Drug metabolism in Sprague-Dawley rat brain assessed as intact form at 0.07 to 0.11 nmol, iv after 15 mins by HPLC analysis. It counts as ADME, organism-based. The note with it: read-out: Stability. In short, it runs like this:
as §3

Data set [5] is described as follows: Drug metabolism in Sprague-Dawley rat plasma assessed as intact form at 0.07 to 0.11 nmol, iv after 60 mins by HPLC analysis. It counts as ADME, organism-based. To be noted: read-out: Stability. In short, it runs like this: as §3
The nature of data set [6]: Drug metabolism in Sprague-Dawley rat plasma assessed as intact form at 0.07 to 0.11 nmol, iv after 15 mins by HPLC analysis. The class given is ADME, organism-based. The note with it: read-out: Stability. In short, it runs like this:
as §3

In data set [7] the test system is Brain. Description: Biodistribution in Sprague-Dawley rat brain at 0.07 to 0.11 nmol, iv after 3 to 5 mins by HPLC analysis. The class given is ADME, organism-based. To be noted: in vivo. In short, it runs like this:
as §2

Data set [8] is described as follows: n-Octanol-sodium phosphate buffer partition coefficient, log D of the compound at pH 7.4 by shake flask method. The class given is physicochemical. In short, it runs like this:
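Shake flask: [11C]tracer (about 150,000 cpm) was mixed with n-octanol (3.0 g) and 0.1 M sodium phosphate-buffered saline, pH 7.40 (3.0 g). The mix was vortexed 3 min at room temperature and centrifuged 3500 rpm for 5 min; n = 3.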

The subject of data set [9] is Cerebellum. Description: Biodistribution in Sprague-Dawley rat cerebellum assessed as increase in uptake at 0.07 to 0.11 nmol, iv pre-treated with 3 mg/kg of SB269970 measured up to 90 mins by HPLC analysis relative to control. It counts as ADME, organism-based. Details: dose 3 mg/kg, route intravenous. The note with it: in vivo. In short, it runs like this: as §1

The subject of data set [10] is Thalamus. Description: Biodistribution in Sprague-Dawley rat thalamus assessed as increase in uptake at 0.07 to 0.11 nmol, iv pre-treated with 3 mg/kg of SB269970 measured up to 90 mins by HPLC analysis relative to control. It counts as ADME, organism-based. Details: dose 3 mg/kg, route intravenous. The note with it: in vivo. In short, it runs like this:
as §1

For data set [11], the system named is Hippocampus. Description: Biodistribution in Sprague-Dawley rat hippocampus assessed as increase in uptake at 0.07 to 0.11 nmol, iv pre-treated with 3 mg/kg of SB269970 measured up to 90 mins by HPLC analysis relative to control. The class given is ADME, organism-based. Details: dose 3 mg/kg, route intravenous. To be noted: in vivo. In short, it runs like this:
as §1

The target in data set [12] is 5-hydroxytryptamine receptor 7 (Rattus norvegicus) (UniProt P32305). Description: Binding affinity to 5-HT7 in Sprague-Dawley rat brain assessed as reduction in total radioactivity at 1 nM after 30 mins by autoradiography in presence of SB269970. The note with it: tested as the 11C-labelled form. In short, it runs like this:
(§4)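 Frozen sagittal male Sprague–Dawley rat brain sections were preincubated 3 × 5 min in 50 mM Tris–HCl, pH 7.4, at room temperature. They were then incubated 30 min at room temperature in fresh buffer with 1 nM [11C]tracer, alone or with unlabeled ligand or SB269970 added to define specific binding. Sections were washed 3 × 5 min in cold buffer, dipped in cold water and air-dried. Imaging-plate photo-stimulated luminescence was read in regions of interest; n = 4.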

Data set [13] has the same target. Briefly: Binding affinity to 5-HT7 in Sprague-Dawley rat brain assessed as reduction in total radioactivity at 1 nM after 30 mins by autoradiography in presence of unlabelled compound. The note with it: tested as the 11C-labelled form. In short, it runs like this: as §4
Data set [14] concerns the target T1, 5-hydroxytryptamine receptor 1A (Rattus norvegicus) (UniProt P19327).
T1 sequence (whole entry): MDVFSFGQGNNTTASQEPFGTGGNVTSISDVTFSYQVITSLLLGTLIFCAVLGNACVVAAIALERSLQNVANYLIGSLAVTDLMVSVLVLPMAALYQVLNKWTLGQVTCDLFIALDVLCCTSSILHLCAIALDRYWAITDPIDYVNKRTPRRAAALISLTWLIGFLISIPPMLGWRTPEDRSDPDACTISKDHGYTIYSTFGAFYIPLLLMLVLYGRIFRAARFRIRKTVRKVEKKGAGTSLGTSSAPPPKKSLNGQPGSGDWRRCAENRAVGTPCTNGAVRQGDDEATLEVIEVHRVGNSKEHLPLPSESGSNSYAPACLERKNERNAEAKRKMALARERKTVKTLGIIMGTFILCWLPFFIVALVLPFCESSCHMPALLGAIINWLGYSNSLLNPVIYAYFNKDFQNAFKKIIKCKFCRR
Description: Binding affinity to 5-HT1A in Sprague-Dawley rat cerebral cortex at 1 nM after 30 mins by autoradiography. It counts as tissue-based. The note with it: tested as the 11C-labelled form.

The target of data set [15] is T1, 5-hydroxytryptamine receptor 1A (Rattus norvegicus). Briefly: Binding affinity to 5-HT1A in Sprague-Dawley rat hippocampus at 1 nM after 30 mins by autoradiography. It counts as tissue-based. To be noted: tested as the 11C-labelled form.
In data set [16] the target is 5-hydroxytryptamine receptor 7 (Rattus norvegicus) (UniProt P32305). Briefly: Binding affinity to 5-HT7 in Sprague-Dawley rat straitum at 1 nM after 30 mins by autoradiography. To be noted: tested as the 11C-labelled form. In short, it runs like this: as §4
5-hydroxytryptamine receptor 7 (Rattus norvegicus), sequence (P32305 whole entry): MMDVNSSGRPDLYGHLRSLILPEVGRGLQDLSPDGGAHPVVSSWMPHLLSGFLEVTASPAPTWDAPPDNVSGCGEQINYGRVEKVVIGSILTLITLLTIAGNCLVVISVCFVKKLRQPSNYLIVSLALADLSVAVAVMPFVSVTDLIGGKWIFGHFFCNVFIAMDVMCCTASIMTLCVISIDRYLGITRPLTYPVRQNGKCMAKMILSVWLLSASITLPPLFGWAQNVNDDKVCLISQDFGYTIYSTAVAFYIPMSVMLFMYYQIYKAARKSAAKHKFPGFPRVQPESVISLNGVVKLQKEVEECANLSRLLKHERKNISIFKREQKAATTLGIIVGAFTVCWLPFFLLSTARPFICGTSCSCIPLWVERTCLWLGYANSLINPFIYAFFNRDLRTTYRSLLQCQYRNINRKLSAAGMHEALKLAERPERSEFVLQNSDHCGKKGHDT
The target is the same in data set [17]. Briefly: Binding affinity to 5-HT7 in Sprague-Dawley rat pons/medulla at 1 nM after 30 mins by autoradiography. The note with it: tested as the 11C-labelled form. In short, it runs like this:
as §4

The target is the same in data set [18]. Description: Binding affinity to 5-HT7 in Sprague-Dawley rat cerebellum at 1 nM after 30 mins by autoradiography. To be noted: tested as the 11C-labelled form. In short, it runs like this: as §4
Data set [19] shares this target. Description: Binding affinity to 5-HT7 in Sprague-Dawley rat thalamus at 1 nM after 30 mins by autoradiography. To be noted: tested as the 11C-labelled form. In short, it runs like this: as §4
Data set [20] has as its target 5-hydroxytryptamine receptor 7 (Rattus norvegicus, UniProt P32305). Briefly: Binding affinity to 5-HT7 in rat brain. The class given is tissue-based.
Data set [21] concerns the target T1, 5-hydroxytryptamine receptor 1A (Rattus norvegicus). Description: Binding affinity to 5-HT1A in Sprague-Dawley rat hippocampus after 30 mins by autoradiography. The class given is tissue-based.
Data set [22] shares this target. Briefly: Binding affinity to 5-HT1A in Sprague-Dawley rat frontal cortex after 30 mins by autoradiography. It counts as tissue-based.

The logD is lipophilicity at a set pH, counting ionised and neutral species. Low values mean a more hydrophilic compound, high ones a more lipophilic compound. Usually Ki stands for the equilibrium dissociation constant of an inhibitor or competing ligand from its target. A high value points to lower affinity.

5-hydroxytryptamine receptor 7, sequence (P32305 whole entry): as above

In the case of `[11CH3]Oc1ccc(-c2ccccc2N2CCNCC2)cc1`, the “fold change (FC)” value in [1], in data set [9], in data set [10] and in [11] was 2 in each case. In data set [2], this compound yielded a Drug uptake of 20%. Moreover, the remaining at 1 h in [3] came out at 69%; in data set [5], 30%. Further, the remaining at 0.25 h in [4] is 91%; in data set [6], 51%. Moreover, in data set [7], the SUV came out at 1.2. In data set [8], this compound came in with a logD of 1.67.

On to `COc1ccc(-c2ccccc2N2CCNCC2)cc1`, for which the outcome in [12], in [13], in [14] and in data set [15] was inactive. In addition, the outcome in [16], in data set [17], in [18] and in data set [19] was Active. The compound also gave a Ki in data set [20] of 2.6 nM. Moreover, the Bmax in [21] and in data set [22] was 5 nM in each case.
